One experiment has as its target VIM-2 (Escherichia coli, UniProt Q5U7L7). Put plainly: MBL enzyme inhibition assay, fluorescent cephalosporin substrate FC5. Format: biochemical. A digest of the protocol:
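VIM-2 was expressed from a donated plasmid construct and purified. Test compound was serially diluted in 50 mM HEPES pH 7.2 containing 0.01% Triton X-100 and 1 μM ZnSO4, then preincubated for 15 min at 25 °C with 100 pM enzyme. Fluorescent cephalosporin FC536 (0.5 μM) was added and fluorescence (λex 380, λem 460 nm) followed over 30–40 scans. IC50 was fitted from initial rates against concentration.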

A further experiment deals with IMP-28. Put plainly: MBL enzyme inhibition assay, fluorescent cephalosporin substrate FC5. Format: biochemical. Conditions: read-out: IC50 against IMP-28; 60 pM IMP-28, 1 μM ZnSO4; mean ± SD. A digest of the protocol:
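Recombinant C-terminal His-tagged IMP-28 (pET28b construct). Serial dilutions of test compound were made in 50 mM HEPES pH 7.2 with 0.01% Triton X-100 and 1 μM ZnSO4. Enzyme (60 pM) was preincubated with compound for 15 min at 25 °C. FC536 (16 μM) was added and fluorescence (ex 380/em 460 nm) read immediately over 30–40 cycles. IC50 was curve-fitted from initial velocities versus inhibitor concentration.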

The test system of experiment [1] is E. coli RC0089 (clinical NDM-1 positive isolate). Put plainly: OD600 checkerboard assay with Meropenem. Type of experiment: cell-based. Conditions: E. coli expressing NDM-1.
For experiment [2], the system named is panel of carbapenem-resistant clinical isolates of Gram-negative bacteria. In words: Single concentration synergy assay, summary over the panel. Type of experiment: cell-based. Conditions: for Reduction of MIC of Meropenem, in most cases: inhibitor at 32 μg/mL, strains expressing IMP-type enzymes. A digest of the protocol:
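CLSI broth microdilution. Isolates grown overnight on blood agar at 37 °C, then in TSB at 37 °C with shaking to OD600 0.5, and diluted in Mueller-Hinton broth. Meropenem serially diluted in MHB with test compound at a fixed 32 μg/mL final. Incubated 37 °C with shaking for 16–20 h. MIC is the lowest concentration with no visible growth, as the median of triplicates.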

The target in a further experiment is NDM-1 (Klebsiella pneumoniae, UniProt C7C422). Put plainly: MBL enzyme inhibition assay, fluorescent cephalosporin substrate FC5. Type of experiment: biochemical.
NDM-1, sequence (C7C422 29-270, looked up, species assumed): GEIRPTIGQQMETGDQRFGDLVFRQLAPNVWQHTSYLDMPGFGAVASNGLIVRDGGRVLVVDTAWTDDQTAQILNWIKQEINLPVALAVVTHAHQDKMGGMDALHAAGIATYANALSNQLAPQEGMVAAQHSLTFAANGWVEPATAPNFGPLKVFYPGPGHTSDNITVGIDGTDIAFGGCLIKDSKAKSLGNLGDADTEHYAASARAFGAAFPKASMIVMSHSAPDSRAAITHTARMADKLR

Data on two molecules can be found in paper PMC7296533 (ACS Infectious Diseases, 2020).

Structures are written as SMILES. Bounds are passed on as bounds.

For the molecule `O=C(O)CN(CC(=O)O)CC(=O)O` [compound 3, Nitrilotriacetic acid], the IC50 (as a rule, the midpoint of a concentration-inhibition curve) against VIM-2 is roughly 2.4 µM; at IMP-28, 112 ± 3 µM. In addition, the “Relationship with Meropenem in checkerboard (in words)” value in experiment [1] is on record as “strong synergistic relationship”. Also, in experiment [2] (KPC-2 and OXA-48), the “Synergy with Meropenem against strains expressing serine-carbapenemases” value is “complete lack of synergy”. The “Antibacterial activity of the inhibitor alone” value in experiment [2] (highest tested concentration 256 μg/mL) is given as “no antibacterial activity”. Moreover, the “Reduction of MIC of Meropenem, in most cases” value in experiment [2] is listed as no more than 4 fold.

For `O=C(O)c1cccc(C(=O)O)n1` [DPA, 2,6-Dipicolinic acid, reference compound], the values for the IC50 at NDM-1, against VIM-2 and at IMP-28 were 3.8 ± 0.04 µM, 2.9 ± 0.5 µM and 17 ± 1 µM, respectively. Besides, at NDM-1 (zinc sulfate 0.1 to 20 μM), the “Effect of zinc sulfate concentration on IC50 against NDM-1” value is “zinc-dependent effect”. For the same molecule, the “Reduction of MIC of Meropenem, in most cases” value in experiment [2] is on record as no more than 4 fold.
